Results gathered from unrelated publications.
Target: Tyrosine-protein kinase Yes (YES1, Homo sapiens, UniProt P07947)

The remaining binding of `COc1ccc2cc(OCC3(C(=O)O)CN(C(=O)c4ccc(F)cc4)C3)ccc2c1` is reported as 100% (cell-free assay; competition with immobilised ligand; 1 µM).
For `F[C@@H]1CCN(c2nccc(-c3cnn4ncccc34)n2)C1`, the remaining binding was 90% (binding; 1 µM).
`CCC(=N\O)/C(C)=C/c1ccc(F)cc1` has a remaining binding of 87% (cell-free assay; competition with immobilised ligand; 1 µM).
For `CN1CCN(c2ccc(Nc3nccc(-c4ccccc4)n3)cc2C(F)(F)F)CC1`, the remaining binding was 56% (binding; 10 µM).
`FC(F)(F)Oc1cccc(-c2cnc3ccc(-c4ccncc4)nn23)c1` has a remaining binding of 81% (binding; competition with immobilised ligand; 5 µM).
For `Cc1c(NC(=O)c2cc(C(N)=O)nc3cc(F)ccc23)c(C(F)(F)F)nn1Cc1ccc(C#N)cc1`, the remaining binding was 66% (cell-free assay; competition with immobilised ligand; 1 µM).
`C=CC(=O)N1CCC(C(=O)NCC(=O)N2CCN(c3nc(-c4cnc(N)nc4C(F)F)nc(N4CCOCC4)n3)CC2)CC1` gave a remaining binding of 97% (binding; competition with immobilised ligand; 1 µM).
`C[C@H](NC(=O)c1cnc2n1[C@](C)(Cc1ccc(C#N)cc1)C(=O)N2c1cc(Cl)c(F)c(Cl)c1)C(=O)NC1(c2ccccn2)CC1` gave a remaining binding of 100% (cell-free assay; competition with immobilised ligand; 1 µM).
The remaining binding of `CNC(=O)[C@@H]1CC[C@@H](n2c(-c3ccc4cnccc4c3)nc3ccc(C(=O)NCc4cccc(C(N)=O)c4)cc32)C1` is reported as 100% (binding; competition with immobilised ligand; 1 µM).
With `O=C(NCC1CCOCC1)c1n[nH]cc1NC(=O)c1c(F)cccc1F` the remaining binding was 99% (binding; competition with immobilised ligand; 1 µM).
For `O=C(c1ccc(Nc2ncc(Cl)c(-c3ccc(Cl)s3)n2)cc1)N1CCC(N2CCCC2)CC1`, the remaining binding was 55% (binding; competition with immobilised ligand; 1 µM).
`COc1ccnn2ncc(-c3ccnc(N(C)C)n3)c12` gave a remaining binding of 100% (binding; 1 µM).
With `O=C(NCCCN1CCOCC1)c1ccc(Nc2ncc(Cl)c(-c3ccc(Cl)s3)n2)cc1` the remaining binding was 76% (binding; competition with immobilised ligand; 1 µM).
`c1cncc(-c2cccc(Nc3nccc(NC4CCCCC4)n3)c2)c1` gave a remaining binding of 28% (binding; competition with immobilised ligand; 10 µM).
`CN(C)c1nccc(-c2cnc3ncccn23)n1` has a remaining binding of 88% (binding; 1 µM).
For `Cc1c(C(=O)O)cc(-c2ccc(C3CCNCC3)cc2)c2ccc(-c3ccc(C(F)(F)F)cc3)cc12`, the remaining binding was 100% (cell-free assay; competition with immobilised ligand; 1 µM).
`CN(C)c1ncc(F)c(-c2cnn3ncccc23)n1` gave a remaining binding of 78% (binding; 1 µM).
For `Cc1ccc(-n2nc(C(C)(C)C)cc2NC(=O)Nc2ccc(-n3c(N)c(C(N)=O)c4nc5ccc(NCCCN)cc5nc43)cc2)cc1`, the remaining binding was 1.9% (cell-free assay; competition with immobilised ligand; 1 µM).
`O=C(NCc1ncc(C(F)(F)F)cc1Cl)c1ccc2c(c1)C1(CCS(=O)(=O)CC1)[C@H](C1CC1)N2S(=O)(=O)c1ccc(F)cc1` has a remaining binding of 90% (cell-free assay; competition with immobilised ligand; 1 µM).
For `N[C@H]1CCN(c2nccc(-c3cnn4ncccc34)n2)C1`, the remaining binding was 91% (binding; 1 µM).
For `CC(=O)N1CCC(c2ccc(C(=O)NC(=N)N)cc2C(F)(F)F)CC1`, the remaining binding was 98% (cell-free assay; competition with immobilised ligand; 1 µM).
`c1cnn2ncc(-c3ccnc(N4CCC45COC5)n3)c2c1` gave a remaining binding of 72% (binding; 1 µM).
`CN(C)c1ncnc(-c2ccc3nc(Nc4cc(CN5CCN(C(=O)CC(F)(F)F)CC5)ccn4)[nH]c3c2)c1Cl` gave a remaining binding of 76% (cell-free assay; competition with immobilised ligand; 1 µM).
`O=C(c1ccc(Nc2nccc(-c3cc4ccccc4s3)n2)cc1)N1CCC(N2CCCC2)CC1` has a remaining binding of 93% (binding; competition with immobilised ligand; 1 µM).
The remaining binding of `C[C@H]1CCN(c2nccc(-c3cnn4ncccc34)n2)C1` is reported as 94% (binding; 1 µM).
